Test results from ChEMBL document CHEMBL4414612, “Synthesis and Pharmacological Evaluation of 1-Phenyl-3-Thiophenylurea Derivatives as Cannabinoid Type-1 Receptor Allosteric Modulators” (J Med Chem, 2019).
Values after ≈ are worked out from the molar mass of the structure shown. Active and inactive are the calls of the source. No cut-off for these calls is given here.

Legend:
[1] = Apparent permeability from apical to basolateral side in MDCK-MDR1 cells incubated up to 90 mins by LC-MS/MS analysis; type: ADME, cell-based, Canis lupus familiaris; conditions: dog
Outline: (§1)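 MDCK-MDR1 cells were grown 3 days on Transwell supports and preincubated 30 min at 37 °C in HBSS with 10 mM HEPES and 0.25% BSA, pH 7.4, with TEER checked. Test article (10 µM) was added to the apical (A-to-B) or basolateral (B-to-A) donor side at 37 °C with light agitation. Receiver samples were taken at 30, 60 and 90 min for LC-MS/MS. Papp = (dQ/dt)/(A·Ci·60).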

[2] = tested on: Rattus norvegicus; experiment: Suppression of drug-induced cocaine-seeking behavior in Sprague-Dawley rat assessed as effect on inactive responses at 10 mg/kg, ip pretreated 10 mins prior to priming injection of cocaine administered immediately before the start of the reinstatement session; type: functional, organism-based
[3] = Kinetic solubility in phosphate buffer at 400 uM incubated for 2 hrs by LC-MS/MS analysis; type: physicochemical; conditions: read-out: Kinetic_solubility
Outline: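 A 20 mM DMSO stock was diluted into phosphate buffer to a targeted 400 µM and vortexed 2 h at room temperature. Three independent experiments in duplicate.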

[4] = biological target: T1, Cannabinoid receptor 2 (Homo sapiens, UniProt P34972); experiment: (§2) Antagonist activity at human CB2 receptor expressed in CHO cells co-expressing Galpha16 assessed as inhibition of EC80 CP55,940-induced calcium mobilization preincubated for 15 mins followed by […] addition measured at 1 sec interval for 90 secs by calcium-5 dye based FLIPR assay; type: functional, cell-based
Outline: (§3)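 CB2 antagonist mode in stable human CB2-CHO-RD-HGA16 cells. Cells were dye-loaded, then pretreated with compound for 15 min at 37 °C. CP55,940 was added at its EC80 at the 10 s point, and calcium fluorescence was recorded every 1 s over 90 s.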

[5] = biological target: T2, Cannabinoid receptor 1 (Homo sapiens, UniProt P21554); experiment: Inverse agonist activity at human CB1 receptor expressed in HEK293 cell membranes assessed as suppression of [35S]GTPgammaS binding up to 10 uM incubated for 60 mins by scintillation counting method; conditions: hek293, 1 h
Outline: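 Inverse agonism on human CB1-HEK293 membranes: compounds were incubated 60 min with 0.1 nM [35S]GTPγS and 30 µM GDP, with no CP55,940 present. Buffer was Tris/MgCl2/EGTA pH 7.4 with 0.5% BSA, at 30 °C. Binding was read by filtration and scintillation counting and normalized to basal (vehicle = 0%).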

[6] = biological target: T1, Cannabinoid receptor 2; experiment: as §2, with “mobilization at 10 uM” for “mobilization”, “assay relative to CP55,940” for “assay”; type: functional, cell-based; outline: as §3
[7] = biological target: T2, Cannabinoid receptor 1; experiment: Allosteric modulator activity at human CB1 receptor expressed in CHO-RD-HGA16 cells co-expressing Galpha16 assessed as suppression of 100 nM CP55,940-induced calcium mobilization pre-incubated for 15 mins by Calcium 5 dye based FLIPR assay; type: functional, cell-based
[8] = Half life in rat liver microsomes in presence of NADPH by LC-MS/MS analysis; type: ADME, Microsome; conditions: microsomes
Outline: (§4)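 Rat liver microsomes (0.5 mg/mL protein) in 100 mM potassium phosphate pH 7.4 at 37 °C with 1 mM NADPH. Samples were taken at 0, 5, 15, 30 and 45 min, quenched with cold acetonitrile containing internal standards, and analysed by LC/MS/MS. Half-life and clearance were calculated; two independent experiments in duplicate.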

[9] = biological target: T1, Cannabinoid receptor 2; experiment: Agonist activity at human CB2 receptor expressed in CHO cells co-expressing Galpha16 assessed as increase in calcium mobilization at 10 uM measured at 1 sec interval for 90 secs by calcium-5 dye based FLIPR assay relative to CP55,940; type: functional, cell-based
[10] = Clearance in rat liver microsomes in presence of NADPH incubated up to 45 mins by LC-MS/MS analysis; type: ADME, Microsome; conditions: microsomes, […]; outline: as §4
[11] = Efflux ratio from basolateral to apical side over apical to basolateral side in MDCK-MDR1 cells incubated up to 90 mins by LC-MS/MS analysis; type: ADME, cell-based, Canis lupus familiaris; conditions: dog
[12] = Apparent permeability from basolateral to apical side in MDCK-MDR1 cells incubated up to 90 mins by LC-MS/MS analysis; type: ADME, cell-based, Canis lupus familiaris; conditions: dog; outline: as §1
[13] = tested on: Rattus norvegicus; experiment: Suppression of drug-induced cocaine-seeking behavior in Sprague-Dawley rat assessed as effect on active responses at 10 mg/kg, ip pretreated 10 mins prior to priming injection of cocaine administered immediately before the start of the reinstatement session; type: functional, organism-based

T1 sequence (P34972 whole entry): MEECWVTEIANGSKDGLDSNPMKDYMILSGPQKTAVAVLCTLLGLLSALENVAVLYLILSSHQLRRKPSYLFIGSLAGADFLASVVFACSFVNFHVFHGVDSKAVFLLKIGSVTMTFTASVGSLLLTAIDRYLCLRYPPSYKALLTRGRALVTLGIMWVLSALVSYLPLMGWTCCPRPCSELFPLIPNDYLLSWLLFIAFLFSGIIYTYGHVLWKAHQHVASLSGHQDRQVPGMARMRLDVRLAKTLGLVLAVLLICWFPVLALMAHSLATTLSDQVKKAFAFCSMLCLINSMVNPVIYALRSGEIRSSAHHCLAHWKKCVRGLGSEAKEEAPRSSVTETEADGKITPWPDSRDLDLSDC
T2 sequence (P21554 whole entry): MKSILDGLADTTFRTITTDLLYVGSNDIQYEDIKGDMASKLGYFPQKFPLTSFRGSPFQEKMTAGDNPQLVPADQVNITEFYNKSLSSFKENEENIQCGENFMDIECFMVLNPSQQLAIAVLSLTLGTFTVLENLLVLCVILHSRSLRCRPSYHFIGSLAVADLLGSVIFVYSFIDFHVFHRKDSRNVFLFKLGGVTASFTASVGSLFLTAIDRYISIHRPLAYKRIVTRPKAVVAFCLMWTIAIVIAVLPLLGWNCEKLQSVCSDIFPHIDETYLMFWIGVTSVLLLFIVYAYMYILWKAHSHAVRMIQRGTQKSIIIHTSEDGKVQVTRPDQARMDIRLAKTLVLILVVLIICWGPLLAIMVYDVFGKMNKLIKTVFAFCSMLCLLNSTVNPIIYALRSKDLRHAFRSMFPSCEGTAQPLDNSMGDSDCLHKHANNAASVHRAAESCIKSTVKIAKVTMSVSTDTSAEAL

Q: Which Papp [1] does the source give for `O=C(Nc1ccc(Cl)cc1)Nc1ccc(-c2ccccc2)s1` here?
A: The Papp was 1.6 ×10⁻⁶ cm/s.

Q: And the Activity [2]?
A: The Activity was “inactive”.

Q: And the solubility kinetic at 2 h, 400 µM [3]?
A: Its solubility kinetic at 2 h, 400 µM is 1.5 µM (≈ 0.493 µg/mL).

Q: What about the IC50 [4] of the same compound?
A: Its IC50 is over 10 µM.

Q: What about the “inhibition (INH)” value [5] of the same compound?
A: The value was “Not Active”.

Q: And the inhibition [6]?
A: The inhibition was under 50%.

Q: And the IC50 [7]?
A: The IC50 was 6.8 nM.

Q: What about the t1/2 [8] of the same compound?
A: The t1/2 was 65 min.

Q: What about the Emax [9] of the same compound?
A: Its Emax is under 10%.

Q: What about the CLH [10] of the same compound?
A: The CLH was 22.2 µL/min/mg.

Q: And the Ratio [11]?
A: The Ratio was 0.7.

Q: And the Papp [12]?
A: Its Papp is 1.1 ×10⁻⁶ cm/s.

Q: What about the Activity [13] of the same compound?
A: Its Activity is “inactive”.
